Measured values taken from the M2OR odorant receptor database.

molecular target: T1, UniProt Q8VEU7; conditions: stereoisomer not certain
T1 sequence (whole entry): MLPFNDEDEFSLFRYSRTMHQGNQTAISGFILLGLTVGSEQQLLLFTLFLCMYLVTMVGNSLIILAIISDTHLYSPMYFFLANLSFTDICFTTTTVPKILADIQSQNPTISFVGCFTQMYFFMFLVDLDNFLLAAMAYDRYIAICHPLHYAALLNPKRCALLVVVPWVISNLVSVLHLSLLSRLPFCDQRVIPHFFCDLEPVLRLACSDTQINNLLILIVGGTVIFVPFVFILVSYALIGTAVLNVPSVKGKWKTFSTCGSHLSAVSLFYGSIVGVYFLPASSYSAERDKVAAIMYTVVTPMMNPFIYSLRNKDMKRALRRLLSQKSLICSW
Outline: (§1)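 Values were gathered from published papers (main text and supplementary material), with extra details requested from the original authors when needed, and checked for typos and inconsistencies. Each receptor–molecule pair is called responsive (active) if the original authors judged the measured signal statistically different from baseline, and non-responsive (inactive) otherwise. Assay methods varied by source, often transient mammalian cell-line luciferase assays. Recorded details include cell line, G-protein, co-transfected protein and tags.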

Row | SMILES | odorant receptor agonist call
1 | CCCCOC(=O)C(C)OC(=O)CCC (configuration not stated) | inactive
2 | CC(C)=CCCC(C)=CCO | inactive
3 | O=C(c1ccccc1)c1ccccc1 | inactive
4 | CCCCCCOC(C)=O | inactive
5 | CCCCCCC(=O)[O-].[H+] | inactive
6 | CCCCCCCC(=O)[O-].[H+] | inactive
7 | CCCCCCC(C)=O | inactive
8 | CCC(C(=O)O)c1ccccc1 (configuration not stated) | inactive
9 | CC(=O)Oc1ccccc1 | inactive
10 | CCCCCO | inactive
11 | CCCC(C)=O | inactive

molecular target: T2, UniProt Q8VF05; conditions: stereoisomer not certain
T2 sequence (whole entry): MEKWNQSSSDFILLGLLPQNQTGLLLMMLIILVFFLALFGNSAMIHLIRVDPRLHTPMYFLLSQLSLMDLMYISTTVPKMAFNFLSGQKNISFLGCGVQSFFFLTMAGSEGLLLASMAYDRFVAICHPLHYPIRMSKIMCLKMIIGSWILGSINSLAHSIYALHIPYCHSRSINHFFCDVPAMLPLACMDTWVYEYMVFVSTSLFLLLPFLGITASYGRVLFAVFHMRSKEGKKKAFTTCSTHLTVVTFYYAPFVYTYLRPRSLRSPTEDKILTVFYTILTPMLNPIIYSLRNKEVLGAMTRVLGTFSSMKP
Outline: as §1

Row | SMILES | odorant receptor agonist call
12 | CCCCOC(=O)C(C)OC(=O)CCC (configuration not stated) | inactive
13 | CC(C)=CCCC(C)=CCO | inactive
14 | O=C(c1ccccc1)c1ccccc1 | inactive
15 | CCCCCCOC(C)=O | inactive
16 | CCCCCCC(=O)[O-].[H+] | inactive
17 | CCCCCCCC(=O)[O-].[H+] | inactive
18 | CCCCCCC(C)=O | inactive
19 | CCC(C(=O)O)c1ccccc1 (configuration not stated) | inactive
20 | CC(=O)Oc1ccccc1 | inactive
21 | CCCCCO | inactive
22 | CCCC(C)=O | active
